Experimental data reported in PMC9720839 (Cell reports, 2022).
“Also recorded” adds a separate entry of the source. {56-FAM} = 6-carboxyfluorescein label (IDT code)

What was measured:
[1] = biological target: hP13 ZnF5-WWE1-WWE2 (wild type) (Homo sapiens, UniProt Q7Z2W4); experiment: Differential scanning fluorimetry; type: binding; conditions: protein 8 μM, DSF
Method in brief: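 His-GB1-tagged human fragment (residues 507–699) expressed in E. coli Rosetta2, TEV-cleaved, purified by Ni2+, gel filtration and Q flow-through. TM from Boltzmann fit; ΔTM = TM with ligand minus without; two repeats.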

[2] = tested on: WWE domain from RNF-146; conditions: ref Wang et al., 2012; cited from earlier work
[3] = biological target: T1, hP13 ZnF5-WWE1-WWE2 W611A mutant (Homo sapiens, UniProt Q7Z2W4, W611A); experiment: Differential scanning fluorimetry; type: binding; conditions: protein 8 μM, DSF
T1 sequence (Q7Z2W4 507-699 W611A): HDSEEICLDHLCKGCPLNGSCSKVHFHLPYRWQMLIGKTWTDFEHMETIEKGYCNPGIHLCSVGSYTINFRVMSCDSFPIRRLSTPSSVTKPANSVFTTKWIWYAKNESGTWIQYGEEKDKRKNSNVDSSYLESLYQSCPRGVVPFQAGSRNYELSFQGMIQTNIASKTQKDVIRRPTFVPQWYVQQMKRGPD

[4] = biological target: mouse PARP13 (mP13) ZnF5-WWE1-WWE2 (residues 476-673) (mouse) (UniProt Q3UPF5); experiment: SEC-MALS
[5] = biological target: hP13 ZnF5-WWE1-WWE2 (Homo sapiens, UniProt Q7Z2W4); experiment: FP RNA binding assay; conditions: FAM-labeled RNA 5 nM, 300 mM KCl
Chain of hP13 ZnF5-WWE1-WWE2 (Q7Z2W4 507-699): as the sequence (Q7Z2W4 507-699 W611A) above, with A105W counted along it

[6] = tested on: WWE domain of RNF-146; experiment: Fluorescence polarization; conditions: direct FP binding, probe 5 nM
[7] = biological target: T1, hP13 ZnF5-WWE1-WWE2 W611A mutant; experiment: Fluorescence polarization; conditions: direct FP binding, probe 5 nM
Method in brief: (§1)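 QuickChange point mutants of human fragment (residues 507–699), His-GB1 fusion, expressed in Rosetta2 (0.2 mM IPTG, 16°C, 18 h), TEV-cleaved, purified by Ni2+, gel filtration, Q flow-through. Quadratic 1:1 KD fit; ≥3 experiments, mean ± SD.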

[8] = biological target: hP13 ZnF5-WWE1-WWE2 R682A mutant (Homo sapiens, UniProt Q7Z2W4, R682A); experiment: Fluorescence polarization; type: binding; conditions: R682A versus wild-type hP13 ZnF5-WWE1-WWE2
Chain of hP13 ZnF5-WWE1-WWE2 R682A mutant (Q7Z2W4 507-699 R682A): as the sequence (Q7Z2W4 507-699 W611A) above, with A105W, R176A counted along it
Method in brief: as §1

[9] = biological target: hP13 ZnF5-WWE1-WWE2 R577A mutant (Homo sapiens, UniProt Q7Z2W4, R577A); experiment: Fluorescence polarization; type: binding; conditions: R577A versus wild-type hP13 ZnF5-WWE1-WWE2
Chain of hP13 ZnF5-WWE1-WWE2 R577A mutant (Q7Z2W4 507-699 R577A): as the sequence (Q7Z2W4 507-699 W611A) above, with R71A, A105W counted along it
Method in brief: as §1

Chain of hP13 ZnF5-WWE1-WWE2 (wild type) (Q7Z2W4 507-699): as the sequence (Q7Z2W4 507-699 W611A) above, with A105W counted along it

Compound | change in thermal stability in presence of ligand (in words) [1] | binding (in words) [2] | change in thermal stability in presence of ligand (in words) [3] | also measured
Nc1ncnc2c1ncn2[C@@H]1O[C@H](COP(=O)(O)O)[C@@H](O)[C@H]1O[C@@H]1O[C@H](COP(=O)(O)O)[C@@H](O)[C@H]1O [iso-ADPr] | increase in thermal stability in the presence of iso-ADPr, but to a lesser extent than seen with ADPr | capable of binding | – | –
Nc1ncnc2c1ncn2[C@@H]1O[C@H](COP(=O)(O)OP(=O)(O)OC[C@H]2OC(O)[C@H](O)[C@@H]2O)[C@@H](O)[C@H]1O (some centres unmarked) [ADPr, ADP-ribose] | increase in the thermal stability; also recorded: increased hP13 ZnF5-WWE1-WWE2 thermal stability | do not bind | did not show an increase in thermal stability | –
Nc1ncnc2c1ncn2[C@@H]1O[C@H](COP(=O)(O)OP(=O)(O)OP(=O)(O)O)[C@@H](O)[C@H]1O [ATP] | increase in the thermal stability | – | did not show an increase in thermal stability | –
mouse PARP13 (mP13) ZnF5-WWE1-WWE2 (residues 476-673) (from UniProt Q3UPF5 476-673) (domain or fragment) | – | – | – | percent of the scattering mass in the dimer peak [4]: 4%; stoichiometry N [4]: 2
/56-FAM/rArArArCrArArArArArArArGrArCrGrArArArArA (AAACAAAAAAAGACGAAAAA; RNA, 5' {56-FAM}, backbone not given here) [RNA-FAM] | – | – | – | RNA binding (in words) [5]: unable to bind
γ-(6-Aminohexyl)-ATP-6-FAM [ATP-FAM] | – | – | – | binding to probe (in words) [6]: no evidence of binding; also recorded: no indication of binding; binding to probe (in words) [7]: no evidence of binding; also recorded: no indication of binding; binding affinity, fold weaker than wild type [8]: 1.2 fold; binding affinity, fold weaker than wild type [9]: 1.1 fold
